Active and inactive are the calls of the source. No cut-off for these calls is given here.
Columns and labels:
[1] = biological target: T1, DNA repair nuclease/redox regulator APEX1 (Homo sapiens, UniProt P27695); assay: Inhibition of human recombinant APE1 at 57 uM after 15 mins by fluorescence based HTS assay
How it was run: (§1)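 APE1 inhibition was measured in the fluorescence-based qHTS format at up to 57 µM. IC50 is the average of three separate experiments.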

[2] = biological target: T1, DNA repair nuclease/redox regulator APEX1; assay: Inhibition of human recombinant APE1 after 15 mins by fluorescence based HTS assay; how it was run: as §1
[3] = biological target: T1, DNA repair nuclease/redox regulator APEX1; assay: Inhibition of APE1 in human HeLa whole cell extract using […]-5'-AP-DNA as substrate assessed as activity remaining at 100 uM incubated for 15 mins prior to substrate addition measured after 5 mins by PAGE analysis relative to control
How it was run: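 HeLa whole cell extract (300 ng; KCl-extracted hypotonic lysate) was preincubated with inhibitor for 15 min at room temperature, at 100 µM or at 0–100 µM. Then 0.5 pmol 32P AP-DNA was added for 5 min at 37 °C. Samples were run on denaturing PAGE, and incision is reported relative to the no-inhibitor control, from three independent measurements.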

[4] = biological target: T1, DNA repair nuclease/redox regulator APEX1; assay: Inhibition of recombinant APE1 using […]-5'-AP-DNA as substrate incubated for 15 mins prior to substrate addition measured after 5 mins by PAGE analysis
[5] = biological target: T1, DNA repair nuclease/redox regulator APEX1; assay: Inhibition of APE1 in human HeLa cells assessed as accumulation of genomic AP sites […] after 24 hrs by aldehyde reactive probe-based assay relative to control; format: cell-based
How it was run: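 HeLa cells at 80% confluency were exposed for 24 h at 37 °C to DMSO, 275 µM MMS, or 7.5 µM inhibitor, each alone, or to 275 µM MMS plus 7.5 µM inhibitor. Genomic DNA was isolated and adjusted to 100 ng/µL. 10 µL was labelled with aldehyde reactive probe (biotin-hydrazide reagent) and AP sites were quantified by kit. Samples ran in triplicate and were compared with a Student's t test.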

T1 sequence (P27695 whole entry): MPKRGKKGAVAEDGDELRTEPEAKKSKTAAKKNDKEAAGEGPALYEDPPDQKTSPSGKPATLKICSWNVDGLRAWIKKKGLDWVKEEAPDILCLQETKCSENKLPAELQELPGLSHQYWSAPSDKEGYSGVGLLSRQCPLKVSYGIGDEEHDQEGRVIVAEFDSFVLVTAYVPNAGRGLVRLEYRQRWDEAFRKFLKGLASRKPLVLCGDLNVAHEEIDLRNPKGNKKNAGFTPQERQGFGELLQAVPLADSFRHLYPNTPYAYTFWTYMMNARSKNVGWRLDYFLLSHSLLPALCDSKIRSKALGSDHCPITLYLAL

| inhibition [1] [%] | IC50 [2] [µM] | Structure (SMILES) | other results |
| --- | --- | --- | --- |
| – | 5.3 | CC(C)N1CCc2c(sc(NC(=O)C(F)F)c2-c2nc3ccccc3s2)C1 | – |
| – | 8.3 | CC(C)N1CCc2c(sc(NC(=O)C3CCCCC3)c2-c2nc3ccccc3s2)C1 | – |
| 57 | – | C#CCCC(=O)Nc1sc2c(c1-c1nc3ccccc3s1)CCN(C(C)C)C2 | – |
| – | 17.6 | CC(=O)Nc1sc2c(c1-c1nc3ccccc3s1)CCN(C(C)C)CC2 | Activity [3]: 1.1%; IC50 [4]: 13 µM |
| – | 2.9 | CC(=O)Nc1sc2c(c1-c1nc(-c3ccccc3)cs1)CCN(C(C)C)C2 | Activity [3]: 15%; IC50 [4]: 3 µM |
| 56 | – | CC(=O)Nc1sc2c(c1-c1nc3ccccc3s1)CCSC2 | – |
| – | 3.1 | CC(=O)Nc1sc2c(c1-c1nc3ccccc3s1)CN(C(C)C)C2 | Activity [3]: 57%; IC50 [4]: 4 µM |
| 57 | – | CC(C)N1CCc2c(sc(NC(=O)c3ccccc3)c2-c2nc3ccccc3s2)C1 | – |
| – | > 57 | CC(=O)Nc1sc2c(c1-c1nc3ccccc3s1)CCN(C(=O)OC(C)(C)C)C2 | – |
| 40 | – | CC(C)N1CCc2c(sc(N)c2-c2nc3ccccc3s2)C1 | – |
| – | 20.4 | CC(=O)Nc1sc2c(c1-c1nc3ccccc3o1)CCN(C(C)C)C2 | Activity [3]: 12%; IC50 [4]: 13 µM |
| – | > 57 | O=C(CCc1ccccc1)Nc1sc2c(c1-c1nc3ccccc3s1)CCNC2 | – |
| 41 | – | CC(=O)Nc1sc2c(c1-c1nc3ccccc3s1)CCOC2 | – |
| 53 | – | CC(C)N1CCc2c(sc(NC(=O)Cc3ccccc3)c2-c2nc3ccccc3s2)C1 | – |
| – | 12.9 | CC(=O)Nc1sc2c(c1-c1nc3ccccc3s1)CCCN(C(C)C)C2 | Activity [3]: 14%; IC50 [4]: 14 µM |
| – | 3.8 | CC(=O)Nc1sc2c(c1-c1nc3ccccc3s1)CCN(C)C2 | Activity [3]: 26%; IC50 [4]: 5 µM |
| 41 | – | CC(=O)Nc1sc2c(c1-c1nc3ccccc3s1)CCN(Cc1ccccc1)C2 | – |
| – | 9.1 | CCCCC(=O)Nc1sc2c(c1-c1nc3ccccc3s1)CCN(C(C)C)C2 | – |
| 59 | – | CC(=O)Nc1sc2c(c1-c1nc3ccccc3s1)CCN(C(C)=O)C2 | – |

The next lines start with the compound.

| Structure (SMILES) | inhibition [1] [%] | IC50 [2] [µM] | other results |
| --- | --- | --- | --- |
| O=C(Nc1sc2c(c1-c1nc3ccccc3s1)CCNC2)C1CCCC1 | 55 | – | – |
| O=C(O)c1cc2cccc([N+](=O)[O-])c2[nH]1 | 40 | – | – |
| CC(=O)Nc1sc2c(c1-c1nc3ccccc3s1)CCNC2 | – | 2.9 | Activity [3]: 1.4%; IC50 [4]: 5 µM |
| Cc1nnc(-c2sc3c(c2-c2nc4ccccc4s2)CCNC3)o1 | – | > 57 | – |
| CC(=O)Nc1sc2c(c1-c1ccco1)CCNC2 | 41 | – | – |
| O=C(Nc1sc2c(c1-c1nc3ccccc3s1)CCNC2)C(F)(F)F | – | 17.6 | – |
| Cc1noc(Nc2sc3c(c2-c2nc4ccccc4s2)CCNC3)n1 | – | 18.2 | – |
| CC(=O)Nc1sc2c(c1-c1csc3ccccc13)CCNC2 | – | > 57 | – |
| CC(C)(C)C(=O)Nc1sc2c(c1-c1nc3ccccc3s1)CCNC2 | – | > 57 | – |
| Cc1nnc(Nc2sc3c(c2-c2nc4ccccc4s2)CCNC3)o1 | – | 19 | – |
| CC(=O)Nc1sc2c(c1-c1cc3ccccc3s1)CCNC2 | 23 | – | – |
| COC(=O)Nc1sc2c(c1-c1nc3ccccc3s1)CCNC2 | – | 11.1 | – |
| CC(=O)Nc1sc2c(c1-c1cccc3ccccc13)CCNC2 | – | > 57 | – |
| CC(=O)Nc1sc2c(c1-c1cc3ccccc3[nH]1)CCNC2 | – | > 57 | – |
| COC(=O)c1sc2c(c1-c1nc3ccccc3s1)CCNC2 | – | > 57 | – |
| CC(=O)Nc1cc2c(s1)CNCC2 | 47 | – | – |
| CC(=O)Nc1sc2c(c1-c1cc3ccccc3o1)CCNC2 | 66 | – | – |

| Structure (SMILES) | inhibition [1] [%] | IC50 [2] [µM] | other results |
| --- | --- | --- | --- |
| CC(=O)Nc1sc2c(c1-c1nccs1)CCNC2 | 55 | – | – |
| CC(=O)Nc1sc2c(c1-c1ccccc1)CCNC2 | 42 | – | – |
| CC(=O)Nc1sc2cnccc2c1-c1nc2ccccc2s1 | – | > 57 | – |
| c1ccc2sc(-c3csc4c3CCNC4)nc2c1 | – | 25.2 | – |
| O=C(Nc1sc2c(c1-c1nc3ccccc3s1)CCNC2)C1CC1 | – | 6 | – |
| O=C(O)c1sc2c(c1-c1nc3ccccc3s1)CCNC2 | – | > 57 | – |
| CC(=O)Nc1sc2c(c1-c1nc3ccccc3s1)CCS(=O)(=O)C2 | 29 | – | – |
| CC(=O)Nc1sc2c(c1-c1ncco1)CCNC2 | 45 | – | – |
| CC(=O)Nc1sc2c(c1-c1cccs1)CCNC2 | 34 | – | – |
| CC(=O)Nc1sc2c(c1C#N)CCN(C(C)C)C2 | 31 | – | – |
| C#CCCC(=O)Nc1sc2c(c1-c1nc3ccccc3s1)CCNC2 | – | 12 | – |
| CC(=O)Nc1sc2c(c1Br)CCNC2 | 30 | – | – |
| CC(=O)Nc1sc2c(c1C(=O)O)CCNC2 | 29 | – | – |
| COS(C)(=O)=O | – | – | inhibition [5]: Active |
| CC(=O)Nc1sc2c(c1-c1nc3ccccc3s1)CNCC2 | 31 | – | – |
| O=C(Nc1sc2c(c1-c1nc3ccccc3s1)CCNC2)C(F)F | – | 3.8 | Activity [3]: 38%; IC50 [4]: 4 µM |
| Cc1noc(-c2sc3c(c2-c2nc4ccccc4s2)CCNC3)n1 | – | > 57 | – |
